# Measurements as given in ChEMBL document CHEMBL5236602, “Synthesis and Characterization of NUC-7738, an Aryloxy Phosphoramidate of 3'-Deoxyadenosine, as a Potential Anticancer Agent” (J Med Chem, 2022).
# Calls of active or inactive are those of the source. The rule behind the calls is not given here.
# Columns and labels:
# RL [1] = assay: Potency index, ratio of 3'-Deoxyadenosine LC50 to test compound LC50 for cytotoxicity against human RL cells assessed as cell death incubated for 72 hrs by MTS assay; assay type: functional
# [2] = Stability in human plasma assessed as reduction in parent compound concentration at 20 uM measured upto 4 hrs by UPLC-MS/MS analysis; assay type: ADME, cell-free
# [3] = Prodrug activation assessed as Saccharomyces cerevisiae carboxypeptidase Y-mediated (2R)-2-(((((2S,4R,5R)-5-(6-amino-9H-purin-9-yl)-4-hydroxytetrahydrofuran-2-yl)methoxy)(hydroxy)phosphoryl)amino)propanoic acid formation at 5 mg measured over 1 hr by 31P-NMR analysis
# Summary of the method: (§1)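 Prodrug (5 mg) in acetone-d6 with trizma buffer pH 7.6, with a t = 0 31P NMR (202 MHz) reference taken first. Carboxypeptidase Y stock (50 units/mL in trizma pH 7.6) added. 31P NMR spectra recorded over time to follow intermediate and aminoacyl phosphoramidate signals.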
# [4] = Prodrug activation assessed as Saccharomyces cerevisiae carboxypeptidase Y-mediated (2R)-2-(((((2S,4R,5R)-5-(6-amino-9H-purin-9-yl)-4-hydroxytetrahydrofuran-2-yl)methoxy)(phenoxy)phosphoryl)amino)propanoic acid formation at 5 mg measured for 4 mins by 31P-NMR analysis; summary of the method: as §1
# [5] = Prodrug conversion in human K562 cells assessed as fold increase in 3'-dATP level at 50 uM incubated for 2 hrs by LC-MS/MS analysis relative to 3'-Deoxyadenosine; assay type: ADME, cell-based; details: k562, 2 h
# K562 [6] = assay: Potency index, ratio of 3'-Deoxyadenosine LC50 to test compound LC50 for cytotoxicity against human K562 cells assessed as cell death incubated for 72 hrs by MTS assay; assay type: functional
# Adenosine deaminase [7] = molecular target: T1, Adenosine deaminase (Bos taurus, UniProt P56658); assay: Metabolic stability assessed as bovine recombinant adenosine deaminase-mediated 3'-deoxyinosine metabolite formation by measuring shift in maximum absorption at 62.5 uM measured upto 2 hrs by UV absorption spectra based analysis; assay type: ADME; details: cattle
# T1 sequence (P56658 whole entry): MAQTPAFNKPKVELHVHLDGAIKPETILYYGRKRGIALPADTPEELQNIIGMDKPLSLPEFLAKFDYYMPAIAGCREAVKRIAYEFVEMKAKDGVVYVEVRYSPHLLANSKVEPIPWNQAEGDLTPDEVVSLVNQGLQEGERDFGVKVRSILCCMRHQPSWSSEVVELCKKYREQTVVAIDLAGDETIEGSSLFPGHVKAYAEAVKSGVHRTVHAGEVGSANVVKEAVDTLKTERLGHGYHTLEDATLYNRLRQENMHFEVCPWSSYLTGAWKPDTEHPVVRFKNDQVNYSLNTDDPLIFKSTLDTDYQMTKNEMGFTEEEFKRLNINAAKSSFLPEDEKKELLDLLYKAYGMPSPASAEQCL
# Leukemic stem cell [8] = assay: Cytotoxicity against human leukemic stem cells (Lin-/CD34+/CD38-/CD123+) in myeloid leukemia cell line KG-1a assessed as preferential cell killing incubated for 72 hrs
# [9] = Prodrug conversion in human RL cells assessed as fold increase in 3'-dATP level at 50 uM incubated for 2 hrs by LC-MS/MS analysis relative to 3'-Deoxyadenosine; assay type: ADME, cell-based
# CCRF-CEM [10] = assay: Cytotoxicity against deoxynucleotidyl transferase-positive human CCRF-CEM cells assessed as cell death preincubated with adenosine deaminase inhibitor, EHNA for 5 mins followed by compound addition and […]; assay type: functional, cell-based
# RL [11] = assay: Cytotoxicity against deoxynucleotidyl transferase-negative human RL cells assessed as cell death preincubated with adenosine deaminase inhibitor, EHNA for 5 mins followed by compound addition and […]; assay type: functional, cell-based
# [12] = Stability in human plasma assessed as reduction in parent compound concentration at 20 uM incubated for 4 hrs in presence of adenosine deaminase inhibitor, EHNA by UPLC-MS/MS analysis; assay type: ADME, cell-free
# CCRF-CEM [13] = assay: Potency index, ratio of 3'-Deoxyadenosine LC50 to test compound LC50 for cytotoxicity against human CCRF-CEM cells assessed as cell death incubated for 72 hrs by MTS assay; assay type: functional
# [14] = Drug concentration in human plasma at 20 uM measured after 30 sec by UPLC-MS/MS analysis; assay type: ADME, cell-free
# HL-60 [15] = assay: Potency index, ratio of 3'-Deoxyadenosine LC50 to test compound LC50 for cytotoxicity against human HL-60 cells assessed as cell death incubated for 72 hrs by MTS assay; assay type: functional
# [16] = Drug concentration in mouse plasma at 20 uM measured after 30 sec by UPLC-MS/MS analysis; assay type: ADME, cell-free
# [17] = Drug metabolism in mouse plasma assessed as metabolite formation by measuring reduction in parent compound concentration at 20 uM incubated for 24 hrs in presence of adenosine deaminase inhibitor, EHNA by UPLC/MS/MS analysis; assay type: ADME, cell-free
# Jurkat = assay: Potency index, ratio of 3'-Deoxyadenosine LC50 to test compound LC50 for cytotoxicity against human Jurkat cells assessed as cell death incubated for 72 hrs by MTS assay; assay type: functional
# Leukemic stem cell [18] = assay: Cytotoxicity against human leukemic stem cells (Lin-/CD34+/CD38-/CD123+) in myeloid leukemia cell line KG-1a assessed as reduction in LSC population at >1 uM incubated for 72 hrs
# [19] = Prodrug conversion in human CCRF-CEM cells assessed as fold increase in 3'-dATP level at 50 uM incubated for 2 hrs by LC-MS/MS analysis relative to 3'-Deoxyadenosine; assay type: ADME, cell-based
# [20] = Prodrug conversion in human HL-60 cells assessed as fold increase in 3'-dATP level at 50 uM incubated for 2 hrs by LC-MS/MS analysis relative to 3'-Deoxyadenosine; assay type: ADME, cell-based; details: hl-60, 2 h
# RL [21] = assay: Cytotoxicity against deoxynucleotidyl transferase-negative human RL cells assessed as cell death preincubated with adenosine kinase inhibitor, A-134974 for 5 mins followed by compound addition and […]; assay type: functional, cell-based
# [22] = Stability in human plasma assessed as reduction in parent compound concentration at 20 uM measured after 4 hrs by UPLC-MS/MS analysis; assay type: ADME, cell-free
# Summary of the method: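 Human plasma, with or without 1 μM EHNA as ADA inhibitor, was spiked with 20 μM compound at 37 °C/5% CO2. Samples were quenched in methanol, 1:3 sample:methanol, kept 30 min on ice and centrifuged. The supernatant was dried, reconstituted in 10% acetonitrile and quantified by UPLC-MS/MS over time.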
# Adenosine deaminase [23] = molecular target: T1, Adenosine deaminase; assay: Metabolic stability assessed as bovine recombinant adenosine deaminase-mediated 3'-deoxyinosine metabolite formation by measuring shift in maximum absorption at 62.5 uM measured after 2 mins by UV absorption spectra based analysis; assay type: ADME; details: cattle
# Summary of the method: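 Bovine recombinant ADA suspension was diluted in phosphate buffer, pH 7.4, and filtered at 0.2 μm. Substrate at 62.5 μM was added to 17 μL of the ADA solution. UV spectra were scanned at 220–350 nm, 2 nm resolution, every 0.1 min for 10 min to 12 h, with an ADA-only blank subtracted. The read-out is the shift of the 265 nm maximum.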
# MOLT-4 [24] = assay: Cytotoxicity against human MOLT-4 cells assessed as cell death incubated for 72 hrs by MTS assay; assay type: functional; details: read-out: LC50 (the source's name)
# Summary of the method: (§2)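 Contracted MTS assay. Cells seeded the day before treatment and exposed 72 h to nine serial concentrations (3.16-fold steps, top 198 μM), tested in duplicate. MTS added, then 4 h at 37 °C and absorbance read. LC50 is the concentration killing 50% of cells. MI% is the maximum inhibition over the tested range.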
# MCF7 [25] = assay: Cytotoxicity against human MCF7 cells assessed as cell death incubated for 72 hrs by MTS assay; assay type: functional; details: read-out: LC50 (the source's name); summary of the method: as §2
# KG-1 [26] = assay: Cytotoxicity against human KG-1 cells assessed as maximum cell growth inhibition incubated for 72 hrs by MTS assay relative to control; assay type: functional
# Summary of the method: (§3)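 Cells from the 20-line panel were seeded the day before dosing, then exposed to compound for 72 h. MTS was added, followed by 4 h at 37 °C, and absorbance was read. Nine serial 3.16-fold dilutions were tested, top 198 μM, in duplicate. MI% is the maximum inhibitory effect across the tested concentration range.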
# HL-60 [27] = assay: Cytotoxicity against human HL-60 cells assessed as cell death incubated for 72 hrs by MTS assay; assay type: functional; details: read-out: LC50 (the source's name); summary of the method: as §2
# KG-1 [28] = assay: Cytotoxicity against human KG-1 cells assessed as cell death incubated for 72 hrs by MTS assay; assay type: functional; summary of the method: as §2
# K562 [29] = assay: Cytotoxicity against human K562 cells assessed as cell death incubated for 72 hrs by MTS assay; assay type: functional; details: read-out: LC50 (the source's name); summary of the method: as §2
# MOLT-4 [30] = assay: Cytotoxicity against human MOLT-4 cells assessed as maximum cell growth inhibition incubated for 72 hrs by MTS assay relative to control; assay type: functional; summary of the method: as §3
# K562 [31] = assay: Cytotoxicity against human K562 cells assessed as maximum cell growth inhibition incubated for 72 hrs by MTS assay relative to control; assay type: functional; summary of the method: as §3
# HL-60 [32] = assay: Cytotoxicity against human HL-60 cells assessed as maximum cell growth inhibition incubated for 72 hrs by MTS assay relative to control; assay type: functional; summary of the method: as §3
# HepG2 [33] = assay: Cytotoxicity against human HepG2 cells assessed as cell death incubated for 72 hrs by MTS assay; assay type: functional; details: read-out: LC50 (the source's name); summary of the method: as §2
# HepG2 [34] = assay: Cytotoxicity against human HepG2 cells assessed as maximum cell growth inhibition incubated for 72 hrs by MTS assay relative to control; assay type: functional; summary of the method: as §3
# MCF7 [35] = assay: Cytotoxicity against human MCF7 cells assessed as maximum cell growth inhibition incubated for 72 hrs by MTS assay relative to control; assay type: functional; summary of the method: as §3
# CCRF-CEM [36] = assay: Cytotoxicity against human CCRF-CEM cells assessed as maximum cell growth inhibition incubated for 72 hrs by MTS assay relative to control; assay type: functional; summary of the method: as §3
# CCRF-CEM [37] = assay: Cytotoxicity against human CCRF-CEM cells assessed as cell death incubated for 72 hrs by MTS assay; assay type: functional; details: read-out: LC50 (the source's name); summary of the method: as §2
# MV4-11 = assay: Cytotoxicity against human MV4-11 cells assessed as maximum cell growth inhibition incubated for 72 hrs by MTS assay relative to control; assay type: functional; summary of the method: as §3
structure (smiles),measurement,setting,value
C[C@H](NP(=O)(OC[C@@H]1C[C@@H](O)[C@H](n2cnc3c(N)ncnc32)O1)Oc1ccccc1)C(=O)OCc1ccccc1 (some centres not stated) [FOSDESDENOSINE SIPALABENAMIDE],RatioLC50,RL [1],3
same,Stability,[2],Stable
same,Drug metabolism,[3],Metabolite_Detected
same,Drug metabolism,[4],Metabolite_Detected
same,fold change (FC),[5],3
same,RatioLC50,K562 [6],3
same,Stability,Adenosine deaminase [7],Stable
same,Activity,Leukemic stem cell [8],Active
same,fold change (FC),[9],3
same,Activity,CCRF-CEM [10],Active
same,Activity,RL [11],Active
same,Stability,[12],Stable
same,RatioLC50,CCRF-CEM [13],3
same,"concentration at 0.5 min, 20 µM",[14],10 µg/mL
same,RatioLC50,HL-60 [15],3
same,"concentration at 0.5 min, 20 µM",[16],0.0005 µg/mL
same,Drug metabolism,[17],Metabolite_Detected
same,RatioLC50,Jurkat,200
same,Activity,Leukemic stem cell [18],Active
same,fold change (FC),[19],3
same,fold change (FC),[20],3
same,Activity,RL [21],Active
Nc1ncnc2c1ncn2[C@@H]1O[C@H](CO)C[C@H]1O [CORDYCEPIN],Stability,[22],Unstable
same,Stability,Adenosine deaminase [23],Unstable
same,Activity,Leukemic stem cell [18],Active
Nc1ncnc2c1ncn2[C@@H]1O[C@H](COP(=O)(NCC(=O)OCc2ccccc2)Oc2ccccc2)C[C@H]1O (some centres not stated),CC50,MOLT-4 [24],3.55 µM
same,CC50,MCF7 [25],15.5 µM
same,Imax,KG-1 [26],65%
same,CC50,HL-60 [27],45.2 µM
same,LC50,KG-1 [28],136.56 µM
same,CC50,K562 [29],15.4 µM
same,Imax,MOLT-4 [30],93%
same,Imax,K562 [31],92%
same,Imax,HL-60 [32],82%
same,CC50,HepG2 [33],142 µM
same,Imax,HepG2 [34],59%
same,Imax,MCF7 [35],87%
same,Imax,CCRF-CEM [36],94%
same,CC50,CCRF-CEM [37],14.9 µM
CC(=O)O[C@H]1C(=O)[C@@]2(C)[C@H]([C@H](OC(=O)c3ccccc3)[C@]3(O)C[C@H](OC(=O)[C@H](O)[C@@H](NC(=O)c4ccccc4)c4ccccc4)C(C)=C1C3(C)C)[C@]1(OC(C)=O)CO[C@@H]1C[C@@H]2O [PACLITAXEL],Imax,KG-1 [26],89%
CCOC(=O)CCc1ccccc1OP(=O)(N[C@@H](C)C(=O)OCc1ccccc1)OC[C@@H]1C[C@@H](O)[C@H](n2cnc3c(N)ncnc32)O1 (some centres not stated),Imax,KG-1 [26],69%
same,fold change (FC),[5],2
same,fold change (FC),[9],2
same,fold change (FC),[19],2
same,fold change (FC),[20],2
C[C@H](N[P@@](=O)(OC[C@@H]1C[C@@H](O)[C@H](n2cnc3c(N)ncnc32)O1)Oc1ccccc1)C(=O)OCc1ccccc1,Imax,KG-1 [26],90%
C[C@H](N[P@](=O)(OC[C@@H]1C[C@@H](O)[C@H](n2cnc3c(N)ncnc32)O1)Oc1ccccc1)C(=O)OCc1ccccc1,Imax,MV4-11,100%
